Data from ChEMBL document CHEMBL1132356, “Structural modification of Fas C-terminal tripeptide and its effects on the inhibitory activity of Fas/FAP-1 binding” (J Med Chem, 1999).
Values belong to the molecule of their own block, whether it stands above or below them. Starred links: 1 amine or outer side, 2 acyl side, 3 side chain; linkers in the order of their positions; H or OH if unused. Non-standard residues stand in square brackets, D forms with d. Residues, ends and D or L forms follow the SMILES beside them. *: point of attachment. Sta = CC(C)C[C@H](N)[C@@H](O)CC(=O)O; tBuAla = CC(C)(C)C[C@H](N)C(=O)O; NMeL = CN[C@@H](CC(C)C)C(=O)O; Chg = N[C@H](C(=O)O)C1CCCCC1; Phg = N[C@H](C(=O)O)c1ccccc1; Tle = CC(C)(C)[C@H](N)C(=O)O; NMeS = CN[C@@H](CO)C(=O)O; hSer = N[C@@H](CCO)C(=O)O; Nva = CCC[C@H](N)C(=O)O; Abu = CC[C@H](N)C(=O)O; Aib = CC(C)(N)C(=O)O; CO = O=C([*:1])[*:2]; Bz = O=C(c1ccccc1)*; NHPh = c1ccc(N*)cc1; Bn = c1ccc(C*)cc1

Experiments:
[1] = Compound (10 mM) was tested in vitro for inhibitory potency against Fas-associated phosphatase-1 binding from HFAP-10cDNA subcloned into the bluescript vector pSK-II(Stratagene); settings: in the assay text read “10 uM” for “10 mM”
Summary of the method: (§1)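 ³⁵S-labeled protein incubated 16 h at 4 °C with peptide and GST-Fas immobilized on beads, in pH 8.0 Tris/NaCl buffer with DTT, EDTA, 1.1% NP-40 and protease inhibitors. After four washes, bead-bound radioactivity was counted by scintillation. Specific binding is Fas binding minus FasΔ15 binding. % inhibition = 100 − (specific binding with peptide / without peptide × 100).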

[2] = Compound (50 mM) was tested in vitro for inhibitory potency against Fas-associated phosphatase-1 binding from HFAP-10cDNA subcloned into the bluescript vector pSK-II(Stratagene); summary of the method: as §1
[3] = Compound (30 mM) was tested in vitro for inhibitory potency against Fas-associated phosphatase-1 binding from HFAP-10cDNA subcloned into the bluescript vector pSK-II(Stratagene); settings: in the assay text read “30 µM” for “30 mM”; summary of the method: as §1
[4] = Compound (100 mM) was tested in vitro for inhibitory potency against Fas-associated phosphatase-1 binding from HFAP-10cDNA subcloned into the bluescript vector pSK-II(Stratagene); summary of the method: as §1
[5] = target: Tyrosine-protein phosphatase non-receptor type 13 (Homo sapiens) (UniProt Q12923); assay: In vitro inhibition of Fas-associated phosphatase-1 binding from HFAP-10cDNA subcloned into bluescript vector; parameters: concentration or dose not given beside the values; settings: concentration not given here
Tyrosine-protein phosphatase non-receptor type 13 (Homo sapiens), sequence (Q12923 whole entry, the tested form may be a part): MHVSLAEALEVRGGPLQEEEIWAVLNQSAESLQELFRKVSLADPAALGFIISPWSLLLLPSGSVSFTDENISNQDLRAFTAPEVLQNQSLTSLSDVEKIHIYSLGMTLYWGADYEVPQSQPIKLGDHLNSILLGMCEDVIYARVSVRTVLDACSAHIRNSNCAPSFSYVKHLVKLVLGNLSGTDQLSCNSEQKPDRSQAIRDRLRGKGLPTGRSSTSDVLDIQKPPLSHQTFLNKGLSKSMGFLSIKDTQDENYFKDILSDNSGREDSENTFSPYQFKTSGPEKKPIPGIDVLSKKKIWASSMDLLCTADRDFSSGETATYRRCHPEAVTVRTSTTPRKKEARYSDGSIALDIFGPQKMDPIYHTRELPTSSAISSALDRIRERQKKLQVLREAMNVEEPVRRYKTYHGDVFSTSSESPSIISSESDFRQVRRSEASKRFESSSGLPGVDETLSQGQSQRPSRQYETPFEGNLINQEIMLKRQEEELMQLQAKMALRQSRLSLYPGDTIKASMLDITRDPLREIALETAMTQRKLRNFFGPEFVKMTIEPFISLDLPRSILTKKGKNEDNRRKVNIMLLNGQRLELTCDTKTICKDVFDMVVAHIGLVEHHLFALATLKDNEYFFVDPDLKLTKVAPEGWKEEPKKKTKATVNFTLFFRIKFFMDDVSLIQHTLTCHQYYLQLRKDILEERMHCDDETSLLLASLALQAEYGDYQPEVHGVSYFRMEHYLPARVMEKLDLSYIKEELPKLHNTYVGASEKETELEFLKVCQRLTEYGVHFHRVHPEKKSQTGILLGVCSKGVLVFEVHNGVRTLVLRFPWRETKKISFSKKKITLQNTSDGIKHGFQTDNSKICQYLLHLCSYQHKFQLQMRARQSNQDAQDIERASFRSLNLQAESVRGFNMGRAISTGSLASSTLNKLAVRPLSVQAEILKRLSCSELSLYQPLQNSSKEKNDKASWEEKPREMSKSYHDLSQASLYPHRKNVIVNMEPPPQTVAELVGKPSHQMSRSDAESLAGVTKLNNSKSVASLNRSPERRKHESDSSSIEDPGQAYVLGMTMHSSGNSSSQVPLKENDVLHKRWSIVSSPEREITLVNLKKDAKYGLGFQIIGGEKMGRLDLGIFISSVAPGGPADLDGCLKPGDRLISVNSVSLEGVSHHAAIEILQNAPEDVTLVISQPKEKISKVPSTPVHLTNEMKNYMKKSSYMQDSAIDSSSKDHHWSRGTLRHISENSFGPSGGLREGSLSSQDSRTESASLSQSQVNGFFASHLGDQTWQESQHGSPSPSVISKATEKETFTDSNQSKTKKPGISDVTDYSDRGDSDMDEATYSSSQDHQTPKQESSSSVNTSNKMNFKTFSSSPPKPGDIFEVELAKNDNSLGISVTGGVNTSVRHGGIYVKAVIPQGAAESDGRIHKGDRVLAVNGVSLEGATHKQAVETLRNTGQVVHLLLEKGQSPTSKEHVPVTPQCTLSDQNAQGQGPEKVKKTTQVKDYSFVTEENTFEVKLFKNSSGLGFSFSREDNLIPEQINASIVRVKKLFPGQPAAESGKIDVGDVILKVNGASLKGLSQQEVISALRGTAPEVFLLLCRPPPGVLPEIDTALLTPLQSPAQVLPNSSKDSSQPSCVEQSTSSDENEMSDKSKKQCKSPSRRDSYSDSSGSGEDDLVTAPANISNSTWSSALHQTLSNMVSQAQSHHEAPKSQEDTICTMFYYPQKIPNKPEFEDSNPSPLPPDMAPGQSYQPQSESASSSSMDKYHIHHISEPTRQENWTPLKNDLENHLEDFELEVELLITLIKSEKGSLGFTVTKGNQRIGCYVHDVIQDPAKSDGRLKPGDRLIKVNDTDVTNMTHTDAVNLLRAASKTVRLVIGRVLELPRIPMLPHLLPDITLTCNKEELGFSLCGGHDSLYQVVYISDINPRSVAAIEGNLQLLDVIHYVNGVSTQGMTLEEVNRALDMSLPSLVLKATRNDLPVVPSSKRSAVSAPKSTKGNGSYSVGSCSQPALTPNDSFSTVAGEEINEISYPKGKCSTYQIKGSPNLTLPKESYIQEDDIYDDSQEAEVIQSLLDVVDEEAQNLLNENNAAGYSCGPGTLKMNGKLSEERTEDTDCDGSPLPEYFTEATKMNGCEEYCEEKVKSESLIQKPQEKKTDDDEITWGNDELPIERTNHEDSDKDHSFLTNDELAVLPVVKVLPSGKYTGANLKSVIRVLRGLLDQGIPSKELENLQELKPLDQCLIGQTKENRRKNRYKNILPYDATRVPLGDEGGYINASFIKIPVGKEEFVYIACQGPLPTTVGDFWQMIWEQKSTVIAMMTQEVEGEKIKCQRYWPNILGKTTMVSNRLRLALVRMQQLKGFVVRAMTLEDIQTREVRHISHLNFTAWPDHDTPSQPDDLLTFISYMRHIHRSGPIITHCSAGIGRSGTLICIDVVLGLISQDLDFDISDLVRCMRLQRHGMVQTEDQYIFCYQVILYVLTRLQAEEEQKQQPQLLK
Summary of the method: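 35S-labeled FAP-1 incubated 16 h at 4 °C with peptide and GST-Fas fusion protein on glutathione beads in 150 mM NaCl, 50 mM Tris pH 8.0, 5 mM DTT, 2 mM EDTA, 1.1% NP-40, protease inhibitors. After four washes, bead-bound radioactivity counted by scintillation. Specific binding is Fas minus Fas∆15 binding. % inhibition = 100 − (specific binding with peptide / without peptide × 100).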

inhibition [1]: 16%
Structure (SMILES): CC(C)C[C@H](NC(=O)[C@H](CO)NC(=O)C1CCCCC1)C(=O)N[C@H](C(=O)O)C(C)C

inhibition [2]: 18.7%
Structure (SMILES): CC[C@H](NC(=O)[C@H](CC(C)C)NC(=O)[C@H](CO)NC(C)=O)C(=O)O (Ac-Ser-Leu-[Abu]-OH)

inhibition [3]: 34.7%
Structure (SMILES): CC(=O)N[C@@H](CO)C(=O)N[C@H](C(=O)N[C@H](C(=O)O)C(C)C)C1CCCCC1 (Ac-Ser-[Chg]-Val-OH)

inhibition [2]: 9.6%
Structure (SMILES): CC(=O)N1C[C@@H](O)C[C@H]1C(=O)N[C@@H](CC(C)C)C(=O)N[C@H](C(=O)O)C(C)C

inhibition [1]: 29.1%
Structure (SMILES): CC(C)C[C@H](NC(=O)[C@H](CO)NC(=O)NC1CCCCC1)C(=O)N[C@H](C(=O)O)C(C)C

inhibition [1]: 51.5%
Structure (SMILES): CC(C)C[C@H](NC(=O)[C@H](CO)NC(=O)Nc1ccccc1)C(=O)N[C@H](C(=O)O)C(C)C ({NHPh-CO}-Ser-Leu-Val-OH)

inhibition [2]: 13.3%
Structure (SMILES): CC(=O)N[C@@H](CCO)C(=O)N[C@@H](CC(C)C)C(=O)N[C@H](C(=O)O)C(C)C (Ac-[hSer]-Leu-Val-OH)

inhibition [2]: 16.6%
Structure (SMILES): CCC[C@H](NC(=O)[C@H](CC(C)C)NC(=O)[C@H](CO)NC(C)=O)C(=O)O (Ac-Ser-Leu-[Nva]-OH)

inhibition [3]: 13.6%
Structure (SMILES): CC(=O)N[C@@H](CO)C(=O)NCCC(=O)N[C@H](C(=O)O)C(C)C

inhibition [4]: 10.4%
Structure (SMILES): CC(=O)N[C@@H](COCc1ccccc1)C(=O)N[C@@H](CC(C)C)C(=O)N[C@H](C(=O)O)C(C)C (Ac-Ser(Bn)-Leu-Val-OH)

inhibition [4]: 47.9%
Structure (SMILES): CC(=O)N[C@@H](COC(C)=O)C(=O)N[C@@H](CC(C)C)C(=O)N[C@H](C(=O)O)C(C)C (Ac-Ser(Ac)-Leu-Val-OH)

inhibition [1]: 47.8%
Structure (SMILES): CC(C)C[C@H](NC(=O)[C@H](CO)NC(=O)Nc1ccccc1C(=O)[C@@H](N)CCC(=O)O)C(=O)N[C@H](C(=O)O)C(C)C

inhibition [1]: 66.6%
Structure (SMILES): CC(C)C[C@H](NC(=O)[C@H](CO)NC(=O)Nc1ccc(C(=O)[C@@H](N)CCC(=O)O)cc1)C(=O)N[C@H](C(=O)O)C(C)C

inhibition [5]: 20.6%
Structure (SMILES): CC(=O)N(C)[C@@H](CO)C(=O)N[C@@H](CC(C)C)C(=O)N[C@H](C(=O)O)C(C)C (Ac-[NMeS]-Leu-Val-OH)

inhibition [3]: 4.9%
Structure (SMILES): CC(=O)N[C@@H](CO)C(=O)N[C@@H](CC(C)C)[C@@H](O)C(=O)N[C@H](C(=O)O)C(C)C

inhibition [1]: 28%
Structure (SMILES): CC(C)C[C@H](NC(=O)[C@H](CO)NC(=O)c1ccccc1)C(=O)N[C@H](C(=O)O)C(C)C (Bz-Ser-Leu-Val-OH)

inhibition [3]: 46.7%
Structure (SMILES): CC(=O)N[C@@H](CO)C(=O)N[C@@H](Cc1ccc(Oc2ccc(OC(C)=O)cc2)cc1)C(=O)N[C@H](C(=O)O)C(C)C

inhibition [5]: 9.5%
Structure (SMILES): CC(=O)N[C@@H](CO)C(=O)Nc1cccc(C(=O)N[C@H](C(=O)O)C(C)C)c1

inhibition [5]: -6.8%
Structure (SMILES): CC(=O)N[C@@H](CO)C(=O)N[C@@H](CC(C)C)C(=O)N[C@@H](C(=O)O)C(C)C

inhibition [3]: 6%
Structure (SMILES): CCC[C@H](NC(=O)[C@H](CO)NC(C)=O)C(=O)N[C@H](C(=O)O)C(C)C (Ac-Ser-[Nva]-Val-OH)

inhibition [1]: 29.6%
Structure (SMILES): CC[C@@H](C)[C@H](NC(=O)[C@H](CCC(=O)O)NC(C)=O)C(=O)N[C@@H](CCC(N)=O)C(=O)N[C@@H](CO)C(=O)N[C@@H](CC(C)C)C(=O)N[C@H](C(=O)O)C(C)C

inhibition [5]: 1.2%
Structure (SMILES): CC(=O)N[C@@H](CO)C(=O)N[C@H](CC(C)C)C(=O)N[C@H](C(=O)O)C(C)C

inhibition [1]: 76.8%
Structure (SMILES): CC(C)C[C@H](NC(=O)[C@H](CO)NC(=O)Nc1cccc(C(=O)[C@@H](N)CCC(=O)O)c1)C(=O)N[C@H](C(=O)O)C(C)C

inhibition [5]: 33.4%
Structure (SMILES): CC(=O)N[C@@H](CO)C(=O)N(C)[C@@H](CC(C)C)C(=O)N[C@H](C(=O)O)C(C)C (Ac-Ser-[NMeL]-Val-OH)

inhibition [3]: 18.5%
Structure (SMILES): CC(=O)N[C@@H](CO)C(=O)N[C@H](C(=O)N[C@H](C(=O)O)C(C)C)c1ccccc1 (Ac-Ser-[Phg]-Val-OH)

inhibition [5]: 14.4%
Structure (SMILES): CC(=O)N[C@@H](CO)C(=O)N[C@@H](CC(C)C)C(=O)N[C@H](C(=O)Oc1nn[nH]n1)C(C)C

inhibition [5]: -4%
Structure (SMILES): CC(=O)N[C@@H](CO)C(=O)NC(C)(C)C(=O)N[C@H](C(=O)O)C(C)C (Ac-Ser-[Aib]-Val-OH)

inhibition [5]: 16.5%
Structure (SMILES): CC(=O)N[C@@H](CO)C(=O)Nc1ccc(C(=O)N[C@H](C(=O)O)C(C)C)cc1

inhibition [5]: -0.5%
Structure (SMILES): COC(=O)[C@@H](NC(=O)[C@H](CC(C)C)NC(=O)[C@H](CO)NC(C)=O)C(C)C (Ac-Ser-Leu-Val-OMe)

inhibition [2]: 7.7%
Structure (SMILES): CC(=O)N[C@@H](CO)C(=O)N[C@@H](CC(C)C)C(=O)N[C@H](C(=O)O)C1CCCCC1 (Ac-Ser-Leu-[Chg]-OH)

inhibition [2]: 7.2%
Structure (SMILES): CC(=O)N[C@@H](CO)C(=O)N[C@@H](CC(C)C)C(=O)N[C@H](C(=O)O)C(C)(C)C (Ac-Ser-Leu-[Tle]-OH)

inhibition [2]: 10.1%
Structure (SMILES): CC(=O)N[C@@H](CO)C(=O)N[C@@H](CC(C)C)C(=O)N[C@@H](CC(C)(C)C)C(=O)O (Ac-Ser-Leu-[tBuAla]-OH)

inhibition [2]: 9.9%
Structure (SMILES): CC(=O)N[C@@H](CC(C)C)[C@@H](O)CC(=O)N[C@@H](CC(C)C)C(=O)N[C@H](C(=O)O)C(C)C (Ac-[Sta]-Leu-Val-OH)

inhibition [4]: 87.6%
inhibition [2]: 44.3%
inhibition [5]: 101%
inhibition [3]: 31.1%
Structure (SMILES): CC(=O)N[C@@H](CO)C(=O)N[C@@H](CC(C)C)C(=O)N[C@H](C(=O)O)C(C)C

inhibition [5]: 59.2%
Structure (SMILES): CC(=O)N[C@H](CO)C(=O)N[C@@H](CC(C)C)C(=O)N[C@H](C(=O)O)C(C)C

inhibition [3]: 21.1%
Structure (SMILES): CC[C@H](NC(=O)[C@H](CO)NC(C)=O)C(=O)N[C@H](C(=O)O)C(C)C (Ac-Ser-[Abu]-Val-OH)

inhibition [2]: 2.4%
Structure (SMILES): CC(=O)N1C[C@H](O)C[C@H]1C(=O)N[C@@H](CC(C)C)C(=O)N[C@H](C(=O)O)C(C)C

inhibition [4]: 36.2%
Structure (SMILES): CC(=O)N[C@@H](COC(=O)c1ccccc1)C(=O)N[C@@H](CC(C)C)C(=O)N[C@H](C(=O)O)C(C)C (Ac-Ser(Bz)-Leu-Val-OH)

inhibition [3]: 54.6%
Structure (SMILES): CC(=O)N[C@@H](CO)C(=O)N[C@H](C(=O)N[C@H](C(=O)O)C(C)C)C(C)(C)C (Ac-Ser-[Tle]-Val-OH)
